Experimental data taken from ChEMBL document CHEMBL1629527, “In vitro antifungal activities of bis(alkylpyridinium)alkane compounds against pathogenic yeasts and molds” (Antimicrob Agents Chemother, 2010).
pIC50: −log10 of the molar value.

Key:
Candida albicans [1] = test: Antifungal activity against Candida albicans after 48 to 72 hrs; type: functional
How it was run: (§1)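 MFC: after the MIC read, 30-μl aliquots from each well without visible growth were plated onto Sabouraud dextrose agar and incubated at 35°C. Reading was at 48–72 h for yeasts and up to 7 days for molds. MFC was the lowest concentration with no colonies.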

Nakaseomyces glabratus [2] = test: Antifungal activity against Candida glabrata after 48 to 72 hrs; type: functional; how it was run: as §1
Candida parapsilosis [3] = test: Antifungal activity against Candida parapsilosis after 48 to 72 hrs; type: functional; how it was run: as §1
Pichia kudriavzevii [4] = test: Antifungal activity against Candida krusei after 48 to 72 hrs; type: functional; how it was run: as §1
Candida dubliniensis [5] = test: Antifungal activity against Candida dubliniensis after 48 to 72 hrs; type: functional; how it was run: as §1
[6] = tested on: Meyerozyma guilliermondii; test: Antifungal activity against Candida guilliermondii after 48 to 72 hrs; type: functional; how it was run: as §1
Clavispora lusitaniae = test: Antifungal activity against Candida lusitaniae after 48 to 72 hrs; type: functional; how it was run: as §1
Cryptococcus neoformans [7] = test: Antifungal activity against Cryptococcus neoformans after 48 to 72 hrs; type: functional; how it was run: as §1
[8] = Toxicity against human erythrocytes assessed as hemolysis; type: cell-based, Erythrocyte
Rhizopus arrhizus [9] = test: Antifungal activity against Rhizopus oryzae 05-203111 after 48 to 72 hrs; type: functional
How it was run: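 After the broth microdilution MIC read, suspension from every well without visible growth was plated onto Sabouraud dextrose agar and incubated at 35°C, up to 7 days for molds. MFC was taken as the lowest drug concentration with no colonies.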

Candida tropicalis = test: Antifungal activity against Candida tropicalis after 24 to 72 hrs by broth microdilution method; type: functional
How it was run: (§2)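 Broth microdilution MIC per CLSI M27-A3 (yeasts) or M38-A2 (molds). RPMI 1640 with L-glutamine, without bicarbonate, buffered to pH 7.0 with 0.165 M MOPS. Final test range for the compounds was 0.175–87.5 μM. Incubation at 35°C with visual reading at 24–72 h. MIC was the lowest concentration giving 100% inhibition versus the growth control (azoles 50% or 100%, by organism). Each isolate was run in duplicate in two independent experiments.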

Candida parapsilosis [10] = test: Antifungal activity against Candida parapsilosis after 24 to 72 hrs by broth microdilution method; type: functional; conditions: Lodderomyces parapsilosis; how it was run: as §2
Pichia kudriavzevii [11] = test: Antifungal activity against Candida krusei after 24 to 72 hrs by broth microdilution method; type: functional; how it was run: as §2
Candida dubliniensis [12] = test: Antifungal activity against Candida dubliniensis after 24 to 72 hrs by broth microdilution method; type: functional; how it was run: as §2
[13] = tested on: Meyerozyma guilliermondii; test: Antifungal activity against Candida guilliermondii after 24 to 72 hrs by broth microdilution method; type: functional; how it was run: as §2
Cryptococcus neoformans [14] = test: Antifungal activity against Cryptococcus neoformans 05-202523 after 48 to 72 hrs; type: functional; how it was run: as §1
Exophiala spinifera = test: Antifungal activity against Exophiala spinifera 03-200803 after 24 to 72 hrs by broth microdilution method; type: functional
How it was run: (§3)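 Mold isolates subcultured on potato dextrose agar, then tested by CLSI M38-A2 broth microdilution in RPMI 1640 (L-glutamine, no bicarbonate) buffered to pH 7.0 with 0.165 M MOPS. Compounds were dissolved in water and tested at a final 0.175–87.5 μM. Plates were incubated at 35°C. MIC was read visually as the lowest concentration giving 100% inhibition versus the growth control. Each isolate was run in duplicate in two independent experiments.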

Fusarium solani = test: Antifungal activity against Fusarium solani 04-203102 after 24 to 72 hrs by broth microdilution method; type: functional; how it was run: as §3
[15] = Antifungal activity against Paecilomyces lilacinus 05-200601 after 24 to 72 hrs by broth microdilution method; type: functional; conditions: Purpureocillium lilacinum; how it was run: as §3
Rhizopus arrhizus [16] = test: Antifungal activity against Rhizopus oryzae 05-203111 after 24 to 72 hrs by broth microdilution method; type: functional; how it was run: as §3
Aspergillus flavus = test: Antifungal activity against Aspergillus flavus ATCC 204304 after 24 to 72 hrs by broth microdilution method; type: functional; how it was run: as §2
Aspergillus terreus = test: Antifungal activity against Aspergillus terreus 05-202844 after 24 to 72 hrs by broth microdilution method; type: functional; how it was run: as §2
Lomentospora prolificans = test: Antifungal activity against Scedosporium prolificans 05-203060 after 24 to 72 hrs by broth microdilution method; type: functional; how it was run: as §3
Scedosporium apiospermum = test: Antifungal activity against Scedosporium apiospermum 05-203100 after 24 to 72 hrs by broth microdilution method; type: functional; how it was run: as §3
[17] = tested on: Cunninghamella bertholletiae; test: Antifungal activity against Cunninghamella bertholletiae 99-12187 after 24 to 72 hrs by broth microdilution method; type: functional; how it was run: as §2
Lichtheimia corymbifera = test: Antifungal activity against Absidia corymbifera 04-200170 after 24 to 72 hrs by broth microdilution method; type: functional; how it was run: as §2
Aspergillus fumigatus = test: Antifungal activity against Aspergillus fumigatus ATCC 204305 after 24 to 72 hrs by broth microdilution method; type: functional; how it was run: as §2
[18] = tested on: Cryptococcus gattii species complex; test: Antifungal activity against Cryptococcus gattii 05-200122 after 24 to 72 hrs by broth microdilution method; type: functional, Cryptococcus bacillisporus; how it was run: as §2
Cryptococcus neoformans [19] = test: Antifungal activity against Cryptococcus neoformans 05-202523 after 24 to 72 hrs by broth microdilution method; type: functional; how it was run: as §2
Cryptococcus neoformans [20] = test: Antifungal activity against Cryptococcus neoformans ATCC 90112 after 24 to 72 hrs by broth microdilution method; type: functional; how it was run: as §2
Nakaseomyces glabratus [21] = test: Antifungal activity against Candida glabrata 04-202345 after 24 to 72 hrs by broth microdilution method; type: functional; how it was run: as §2
Candida parapsilosis [22] = test: Antifungal activity against Candida parapsilosis 04-202398 after 24 to 72 hrs by broth microdilution method; type: functional; conditions: Lodderomyces parapsilosis; how it was run: as §2
Pichia kudriavzevii [23] = test: Antifungal activity against Candida krusei 04-202328 after 24 to 72 hrs by broth microdilution method; type: functional; how it was run: as §2
Candida parapsilosis [24] = test: Antifungal activity against Candida parapsilosis ATCC 22019 after 24 to 72 hrs by broth microdilution method; type: functional; conditions: Lodderomyces parapsilosis; how it was run: as §2
Pichia kudriavzevii [25] = test: Antifungal activity against Candida krusei ATCC 6258 after 24 to 72 hrs by broth microdilution method; type: functional; how it was run: as §2
Candida albicans [26] = test: Antifungal activity against Candida albicans ATCC 10231 after 24 to 72 hrs by broth microdilution method; type: functional; how it was run: as §2
Candida albicans [27] = test: Antifungal activity against Candida albicans ATCC 90028 after 24 to 72 hrs by broth microdilution method; type: functional; how it was run: as §2
[28] = Antifungal activity against Exophiala jeanselmei 03-200268 after 24 to 72 hrs by broth microdilution method; type: functional; how it was run: as §2

- MIC (Candida tropicalis): 0.746 µg/mL
- MIC50 (Candida tropicalis): 0.75 µg/mL
- MIC90 (Candida tropicalis): 1.47 µg/mL
- MIC (Candida parapsilosis [10]): 23.5 µg/mL
- MIC50 (Candida parapsilosis [10]): 23.5 µg/mL
- MIC90 (Candida parapsilosis [10]): 23.5 µg/mL
- MIC (Pichia kudriavzevii [11]): 3.38 µg/mL
- MIC50 (Pichia kudriavzevii [11]): 2.94 µg/mL
- MIC90 (Pichia kudriavzevii [11]): 5.87 µg/mL
- MIC (Candida dubliniensis [12]): 2.22 µg/mL
- MIC50 (Candida dubliniensis [12]): 1.47 µg/mL
- MIC90 (Candida dubliniensis [12]): 2.93 µg/mL
- MIC [13]: 1.69 µg/mL
- MIC50 [13]: 1.47 µg/mL
- MIC90 [13]: 1.47 µg/mL
- MIC (Exophiala spinifera): 0.74 µg/mL
- MIC (Fusarium solani): 47.3 µg/mL
- MIC [15]: > 47.3 µg/mL
- MIC (Rhizopus arrhizus [16]): 5.9 µg/mL
- MIC (Aspergillus flavus): > 47.3 µg/mL
- MIC (Aspergillus terreus): 1.48 µg/mL
- MIC (Lomentospora prolificans): 1.48 µg/mL
- MIC (Scedosporium apiospermum): 11.8 µg/mL
- MIC [17]: > 47.3 µg/mL
- MIC (Lichtheimia corymbifera): > 47.3 µg/mL
- MIC (Aspergillus fumigatus): > 47.3 µg/mL
- MIC [18]: 1.48 µg/mL
- MIC (Cryptococcus neoformans [19]): 11.8 µg/mL
- MIC (Cryptococcus neoformans [20]): 11.8 µg/mL
- MIC (Nakaseomyces glabratus [21]): 1.5 µg/mL
- MIC (Candida parapsilosis [22]): 47.3 µg/mL
- MIC (Pichia kudriavzevii [23]): 11.8 µg/mL
- MIC (Candida parapsilosis [24]): 1.48 µg/mL
- MIC (Pichia kudriavzevii [25]): 5.9 µg/mL
- MIC (Candida albicans [26]): 1.48 µg/mL
- MIC (Candida albicans [27]): 1.48 µg/mL
- MIC [28]: 5.9 µg/mL
Structure (SMILES): C=CCCCc1cc[n+](CCCCCCCCCCCC[n+]2ccc(CCCC=C)cc2)cc1.[Cl-].[Cl-]
- MFC50 (Candida albicans [1]): 1.47 µg/mL
- MFC90 (Candida albicans [1]): 1.47 µg/mL
- MFC (Candida albicans [1]; Candida albicans): 0.75 µg/mL
- MFC50 (Nakaseomyces glabratus [2]): 1.47 µg/mL
- MFC90 (Nakaseomyces glabratus [2]): 5.87 µg/mL
- MFC (Nakaseomyces glabratus [2]; Nakaseomyces glabratus): 0.75 µg/mL
- MFC50 (Candida parapsilosis [3]): 23.5 µg/mL
- MFC90 (Candida parapsilosis [3]): 23.5 µg/mL
- MFC (Candida parapsilosis [3]; Lodderomyces parapsilosis): 23.5 µg/mL
- MFC50 (Pichia kudriavzevii [4]): 5.87 µg/mL
- MFC90 (Pichia kudriavzevii [4]): 11.74 µg/mL
- MFC (Pichia kudriavzevii [4]; Pichia kudriavzevii): 0.75 µg/mL
- MFC50 (Candida dubliniensis [5]): 2.93 µg/mL
- MFC90 (Candida dubliniensis [5]): 2.93 µg/mL
- MFC (Candida dubliniensis [5]; Candida dubliniensis): 1.47 µg/mL
- MFC50 [6]: 1.47 µg/mL
- MFC90 [6]: 5.87 µg/mL
- MFC ([6]; Meyerozyma guilliermondii): 0.75 µg/mL
- MFC50 (Clavispora lusitaniae): 2.93 µg/mL
- MFC90 (Clavispora lusitaniae): 5.87 µg/mL
- MFC (Clavispora lusitaniae; Clavispora lusitaniae): 1.47 µg/mL
- MFC50 (Cryptococcus neoformans [7]): 5.87 µg/mL
- MFC90 (Cryptococcus neoformans [7]): 11.74 µg/mL
- MFC (Cryptococcus neoformans [7]; Cryptococcus neoformans): 2.94 µg/mL
- HC50 [8]: > 129 µM
- pIC50 [8]: < 4.32
- MFC (Rhizopus arrhizus [9]): 23.7 µg/mL
- MFC (Cryptococcus neoformans [14]): 23.7 µg/mL
